“And” between values parts separate entries of the source, which are not always exact repeats. Identical values can stand only once.
Experiments:
[1] = target: Platelet-activating factor receptor (Rattus norvegicus) (UniProt P46002); experiment: Activity expressed as the dose required to reduce the lowering of the arterial blood pressure caused by PAF by 50%; type: functional; conditions: Artery
How it was run: (§1)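 Male Sprague-Dawley rats (180–220 g) anesthetized with sodium pentobarbital (50 mg/kg ip). Carotid arterial pressure was recorded. Compound was given iv in saline (1 mL/kg) via femoral vein 3 min before PAF (0.5 μg/kg iv); vehicle controls.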

Rattus norvegicus = organism: Rattus norvegicus; experiment: Activity expressed as the dose required to reduce the lowering of the arterial blood pressure caused by PAF by 50%.; type: functional; conditions: Artery, read-out: ID50 (the source's name); how it was run: as §1

Platelet-activating factor receptor (Rattus norvegicus), sequence (P46002 whole entry): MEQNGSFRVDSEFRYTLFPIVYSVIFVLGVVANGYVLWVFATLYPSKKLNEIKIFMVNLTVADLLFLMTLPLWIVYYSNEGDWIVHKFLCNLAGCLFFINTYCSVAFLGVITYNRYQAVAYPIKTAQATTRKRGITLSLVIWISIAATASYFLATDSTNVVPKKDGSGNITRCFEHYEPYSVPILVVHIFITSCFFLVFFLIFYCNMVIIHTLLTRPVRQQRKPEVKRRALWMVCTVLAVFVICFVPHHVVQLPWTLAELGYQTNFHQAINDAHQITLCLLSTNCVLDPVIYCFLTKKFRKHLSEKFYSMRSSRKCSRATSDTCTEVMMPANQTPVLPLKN

Row | SMILES | ID50 [1] | ED50 (Rattus norvegicus) [mg/kg]
1 | CCCCCCCCCCCCCCCCOCC1COC(COC(=O)N(Cc2cccc[n+]2CC)C(=O)OCC)C1 (stereo not given) | 0.035 mg/kg | 
2 | CCCCCCCCCCCCCCOCC1COC(COC(=O)N(Cc2cccc[n+]2CC)C(C)=O)C1 (stereo not given) | 0.087 mg/kg | 
3 | CCCCCCCCCCCCCCCCCC1OCC(COCCCCCC[n+]2cscc2C)O1 (stereo not given) | 3.1 mg/kg | 
4 | CCCCCCCCCCCCCCCCCC1CCC(COC(=O)N(Cc2cccc[n+]2CC)C(C)=O)O1 (stereo not given) | 0.15 mg/kg | 
5 | CCCCCCCCCCCCCCCNC(=O)OCC1CC(COC(=O)N(Cc2cccc[n+]2CC)C(C)=O)CO1 (stereo not given) | 0.049 mg/kg | 
6 | CCCCCCCCCCCCCCC1COC(COC(=O)N(Cc2cccc[n+]2CC)C(C)=O)C1 (stereo not given) | 0.24 mg/kg | 
7 | CCCCCCCCCCCCCCCCOCC1COC(COCCCCCC[n+]2ccsc2)C1 (stereo not given) | 1.2 mg/kg | 
8 | CCCCCCCCCCCCCCCCCCOCC1CC(COCCCCCCC[n+]2ccsc2)CO1 (stereo not given) | 2.1 mg/kg | 
9 | CCCCCCCCCCCCCCCCCC1OCC(COCCCCCC[N+]2(C)CCOCC2)O1 (stereo not given) | > 5 mg/kg | 
10 | CCCCCCCCCCCCOCC1COC(COCCCCCCC[n+]2ccsc2)C1 (stereo not given) | 3.7 mg/kg | 
11 | CCCCCCCCCCCCCCCCCCOCC1COC(COC(=O)NCc2cc[n+](CC)cc2)C1 (stereo not given) | > 5 mg/kg | 
12 | CCCCCCCCCCCCCCCCCC1OCC(COC(=O)CCCCC[n+]2ccsc2)O1 (stereo not given) | 0.88 mg/kg | 
13 | CCCCCCCCCCCCCCCCOCC1OCC(COCCCC[n+]2ccsc2)O1 (stereo not given) | 2.7 mg/kg | 
14 | CCCCCCCCCCCCCCCCOCC1COC(COC(=O)N(Cc2ccccn2)C(C)=O)C1 (stereo not given) | > 5 mg/kg | 
15 | CCCCCCCCCCCCCCCCC1COC(COCCCCCCC[n+]2ccsc2)C1 (stereo not given) | 2 mg/kg | 
16 | CCCCCCCCCCCCCCOCC1COC(COCCCCCC[n+]2ccsc2)C1 (stereo not given) | 3.1 mg/kg | 
17 | CCCCCCCCCCCCCCCCCCCC1OCC(COC(=O)CCCCC[n+]2ccsc2)O1 (stereo not given) | 5.1 mg/kg | 
18 | CCCCCCCCCCCCCCCNC(=O)OCC1CC(COC(=O)N(Cc2cccc[n+]2CC)C(C)=O)CO1 (stereo in doubt; form 1) | 0.057 mg/kg | 
19 | CCCCCCCCCCCCCCCCOCC1COC(COC(=O)NCCc2cccc[n+]2CC)C1 (stereo not given) | > 5 mg/kg | 
20 | CCCCCCCCCCCCCCCCOCC1CC(COCCCCCC[n+]2ccsc2)CO1 (stereo not given) | 1.8 mg/kg | 
21 | CCCCCCCCCCCCCCCCCCOCC1COC(COC(=O)N(Cc2cc[n+](CC)cc2)C(C)=O)C1 (stereo not given) | 1.6 mg/kg | 
22 | CCCCCCCCCCCCCCC1COC(COCCCCCC[n+]2cccc3ccccc32)C1 (stereo not given) | 3 mg/kg | 
23 | CCCCCCCCCCCCCCCNC(=O)OCC1CC(COC(=O)N(Cc2cccc[n+]2CC)C(C)=O)CO1 (stereo in doubt; form 2) | 0.042 mg/kg | 
24 | CCCCCCCCCCCCCCCCCCOCC1CC(COCCCCC[n+]2ccsc2)CO1 (stereo not given) | 2.5 mg/kg | 
25 | CCCCCCCCCCCCCCCCOCC1COC(COC(=O)NCc2cccc[n+]2CC)C1 (stereo not given) | > 5 mg/kg | 

Row | SMILES | ID50 [1] | ED50 (Rattus norvegicus) [mg/kg]
26 | CCCCCCCCCCCCCCCCCC1OCC(COC(=O)N(Cc2cccc[n+]2CC)C(C)=O)O1 (stereo not given) | 0.24 mg/kg | 
27 | CCCCCCCCCCCCCCC1COC(COCCCCCCCC[n+]2ccsc2)C1 (stereo not given) | 2.3 mg/kg | 
28 | CCCCCCCCCCCCCCCCCCOCC1COC(COC(=O)CCCCC[n+]2ccsc2)C1 (stereo not given) | 2.4 mg/kg | 
29 | CCCCCCCCCCCCCCCCCC1OCC(COCCCCCC[n+]2ccsc2)O1 (stereo not given) | 1.3 mg/kg | 
30 | CCCCCCCCCCCCCCCCCCOCC1COC(COC(=O)N(Cc2cccc[n+]2CC)C(C)=O)O1 (stereo not given) | 0.017 mg/kg | 
31 | CCCCCCCCCCCCCCCCCCNC(=O)OCC(COC(=O)N(Cc1cccc[n+]1CC)C(C)=O)OC (stereo not given) | 0.0078 mg/kg and 0.011 mg/kg | 
32 | CCCCCCCCCCCCCCCCOCC1COC(COC(=O)N(Cc2cccc[n+]2C)C(C)=O)C1 (stereo not given) | 0.24 mg/kg | 
33 | CCCCCCCCCCCCCCCCCC1OCC(COP(=O)([O-])OCC[N+](C)(C)C)O1 (stereo not given) | > 5 mg/kg | 
34 | CCCCCCCCCCCCCCCCCCOCC1OCC(COC(=O)N(Cc2cccc[n+]2CC)C(C)=O)O1 (stereo not given) | 0.041 mg/kg | 
35 | CCCCCCCCCCCCCCCCOCC1COC(COC(=O)N(CCc2cccc[n+]2CC)C(C)=O)C1 (stereo not given) | > 5 mg/kg | 
36 | CCCCCCCCCCCCCCCCCCOCC1CC(COC(=O)CCCCC[n+]2ccsc2)CO1 (stereo not given) | 1.1 mg/kg | 
37 | CCCCCCCCCCCCCCCCCC1OCC(COCCCC[n+]2ccsc2)O1 (stereo not given) | > 5 mg/kg | 
38 | CCCCCCCCCCCCCCCCCC1OCC(COCCCCCC[N+](C)(C)C)O1 (stereo not given) | > 5 mg/kg | 
39 | CCCCCCCCCCCCCCCCOCC1CC(COC(=O)N(Cc2cccc[n+]2CC)C(C)=O)CO1 (stereo not given) | 0.027 mg/kg and 0.02 mg/kg | 
40 | CCCCCCCCCCCCCCCCCC1OCC(COCCCCCCCC[n+]2ccsc2)O1.Cc1ccc(S(=O)(=O)[O-])cc1 (stereo not given) |  | > 5
41 | CCCCCCCCCCCCCCC1COC(COCCCCCC[n+]2ccsc2)C1 (stereo in doubt; form 1) | 2.5 mg/kg | 
42 | CCCCCCCCCCCCCCCCOCC1COC(COC(=O)CCCCC[n+]2ccsc2)C1 (stereo not given) | 1.7 mg/kg | 
43 | CCCCCCCCCCCCCCCCOCC1COC(COC(=O)N(C(C)=O)c2ccc[n+](CC)c2)C1 (stereo not given) | 0.13 mg/kg | 
44 | CCCCCCCCCCCCCCC1COC(COP(=O)([O-])OCC[n+]2ccccc2)C1 (stereo not given) | > 5 mg/kg | 
45 | CCCCCCCCCCCCCCCC1CCC(COC(=O)CCCCC[n+]2ccsc2)O1 (stereo not given) | 1.2 mg/kg | 
46 | CCCCCCCCCCCCCCCCOCC1OCC(COCCCCCC[n+]2ccsc2)O1 (stereo not given) | 1.8 mg/kg | 
47 | CCCCCCCCCCCCCCCCCC1OCC(COCCCCCC[n+]2cccc3ccccc32)O1 (stereo not given) | 3.8 mg/kg | 
48 | CCCCCCCCCCCCCCCCOCC1COC(COC(=O)N(C(C)=O)c2cc[n+](CC)cc2)C1 (stereo not given) | > 5 mg/kg | 
49 | CCCCCCCCCCCCCCCCOCC1OCC(COC(=O)N(Cc2cccc[n+]2CC)C(C)=O)O1 (stereo not given) | 0.024 mg/kg | 
50 | CCCCCCCCCCCCCCC1COC(COCCCCCCC[n+]2ccsc2)C1 (stereo not given) | 1.5 mg/kg | 

Row | SMILES | ID50 [1] | ED50 (Rattus norvegicus) [mg/kg]
51 | CCCCCCCCCCCCCCCCCC1OCC(COP(=O)([O-])OCC[n+]2ccccc2)O1 (stereo not given) | > 5 mg/kg | 
52 | CCCCCCCCCCCCCCCCCC1CC(COC(=O)N(Cc2cccc[n+]2CC)C(C)=O)CO1 (stereo not given) | 0.052 mg/kg | 
53 | CCCCCCCCCCCCCCCCCCOCC1COC(COC(=O)N(Cc2ccc[n+](CC)c2)C(C)=O)C1 (stereo not given) | > 5 mg/kg | 
54 | CCCCCCCCCCCCCCCCOCC1COC(COC(=O)N(Cc2cccc[n+]2CC)C(C)=O)O1 (stereo not given) | 0.057 mg/kg and 0.029 mg/kg | 
55 | CCCCCCCCCCCCCCCC1CCC(COC(=O)N(Cc2cccc[n+]2CC)C(C)=O)O1 (stereo not given) | 0.15 mg/kg | 
56 | CCCCCCCCCCCCCCCCCC1COC(COC(=O)N(Cc2cccc[n+]2CC)C(C)=O)O1 (stereo not given) | 0.074 mg/kg | 
57 | CCCCCCCCCCCCCCCCCCOCC1COC(COC(=O)Nc2cc[n+](CC)cc2)C1 (stereo not given) | > 5 mg/kg | 
58 | CCCCCCCCCCCCCCCNC(=O)OCC1COC(COC(=O)N(Cc2cccc[n+]2CC)C(C)=O)C1 (stereo not given) | 0.067 mg/kg and 0.033 mg/kg | 
59 | CCCCCCCCCCCCCCOCC1COC(COC(=O)N(Cc2cccc[n+]2CC)C(C)=O)O1 (stereo not given) | 0.2 mg/kg | 
60 | CCCCCCCCCCCCCCC1COC(COC(=O)CCCCC[n+]2ccsc2)C1.Cc1ccc(S(=O)(=O)[O-])cc1 (stereo not given) |  | > 5
61 | CCCCCCCCCCCCCCC1COC(COP(=O)([O-])OCC[N+](C)(C)C)C1 (stereo not given) | > 5 mg/kg | 
62 | CCCCCCCCCCCCCCOCC1COC(COCCCCCCC[n+]2ccsc2)C1 (stereo not given) | 1.4 mg/kg | 
63 | CCCCCCCCCCCCCC1OCC(COC(=O)CCCCC[n+]2ccsc2)O1 (stereo not given) | > 5 mg/kg | 
64 | CCCCCCCCCCCCCCCC1OCC(COC(=O)CCCCC[n+]2ccsc2)O1 (stereo not given) | 0.86 mg/kg | 
65 | CCCCCCCCCCCCCCC1COC(COCCCC[n+]2ccsc2)C1 (stereo not given) | > 5 mg/kg | 
66 | CCCCCCCCCCCCCCCC1CCC(COCCCCCC[n+]2ccsc2)O1 (stereo not given) | 2 mg/kg | 
67 | CCCCCCCCCCCCCCCCOCC1CCC(COC(=O)N(Cc2cccc[n+]2CC)C(C)=O)O1 (stereo not given) | 0.036 mg/kg | 
68 | CC1OCC(COC(=O)CCCCC[n+]2ccsc2)O1.Cc1ccc(S(=O)(=O)[O-])cc1 (stereo not given) |  | > 5
69 | CCCCCCCCCCCCCCC1COC(COCCCCCC[N+](C)(C)C)C1 (stereo not given) | > 5 mg/kg | 
70 | CCCCCCCCCCCCCCCCCCOCC1COC(COC(=O)N(Cc2cccc[n+]2CC)C(C)=O)C1 (stereo not given) | 0.035 mg/kg | 
71 | CCCCCCCCCCCCCCCCOCC1COC(COC(=O)N(Cc2cccc[n+]2CC)C(C)=O)C1 (stereo not given) | 0.044 mg/kg and 0.035 mg/kg | 
72 | CCCCCCCCCCCCCCCCCCC1COC(COC(=O)N(Cc2cccc[n+]2CC)C(C)=O)C1 (stereo not given) | 0.23 mg/kg | 
73 | CCCCCCCCCCCCCCC1COC(COCCCCCC[n+]2ccsc2)C1 (stereo in doubt; form 2) | 2.9 mg/kg | 
74 | CCCCCCCCCCCCCCCCOCC1OCC(COC(=O)CCCCC[n+]2ccsc2)O1 (stereo not given) | 1.1 mg/kg | 
75 | CCCCCCCCCCCCCCCCCC1OCC(COCCCCCC[n+]2ccccc2)O1 (stereo not given) | > 5 mg/kg | 
